Results from ChEMBL document CHEMBL1155958, “Inhibition of oxidative metabolism of tocopherols with omega-N-heterocyclic derivatives of vitamin E” (Bioorg Med Chem, 2008).
The source made the active and inactive calls. The calls are words filed in the database; no cut-off is given here.

Columns and labels:
Mus musculus [1] = test: Enrichment in delta-tocopherol in FVB/N mouse liver assessed as doubling in delta-tocopherol/alpha-tocopherol ratio at 500 mg/kg in delta-tocopherol rich diet for 10 days; type: functional, organism-based; parameters: dose 500 mg/kg
Mus musculus [2] = test: Enrichment in delta-tocopherol in FVB/N mouse bile assessed as tripling in delta-tocopherol/alpha-tocopherol ratio at 500 mg/kg in delta-tocopherol rich diet for 10 days; type: functional, organism-based; parameters: dose 500 mg/kg
Cytochrome P450 4F2 [3] = molecular target: T1, Cytochrome P450 4F2 (Homo sapiens, UniProt P78329); test: Inhibition of CYP4F2-mediated gamma-tocopherol metabolism in human HepG2/C3A cells at 1 uM preincubated for 6 hrs and continued for 24 hrs; type: cell-based
T1 sequence (P78329 whole entry): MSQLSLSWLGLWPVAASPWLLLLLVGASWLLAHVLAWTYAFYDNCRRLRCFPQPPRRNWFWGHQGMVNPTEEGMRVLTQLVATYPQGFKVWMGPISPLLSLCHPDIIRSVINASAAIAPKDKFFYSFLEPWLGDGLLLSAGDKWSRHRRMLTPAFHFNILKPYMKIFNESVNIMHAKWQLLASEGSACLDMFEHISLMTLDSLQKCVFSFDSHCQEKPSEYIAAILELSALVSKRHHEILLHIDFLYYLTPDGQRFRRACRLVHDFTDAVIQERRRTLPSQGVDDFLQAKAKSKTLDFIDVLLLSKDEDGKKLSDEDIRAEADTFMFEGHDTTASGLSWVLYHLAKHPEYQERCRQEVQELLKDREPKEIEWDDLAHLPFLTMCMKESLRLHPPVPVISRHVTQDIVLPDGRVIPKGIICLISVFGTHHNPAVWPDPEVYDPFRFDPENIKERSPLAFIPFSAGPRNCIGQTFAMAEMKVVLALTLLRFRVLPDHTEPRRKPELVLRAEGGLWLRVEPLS
In short: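 Confluent HepG2/C3A monolayers exposed to 1 µM inhibitor for 6 hr. Then incubated 24 hr in medium with 25 µM γ-tocopherol, inhibitor not replaced. Medium carboxychromanol metabolites measured by GC-MS against d9-α-CEHC internal standard.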

Cytochrome P450 3A4 [4] = molecular target: T2, Cytochrome P450 3A4 (Homo sapiens, UniProt P08684); test: Inhibition of CYP3A4 in human HepG2/C3A cells assessed as testosterone-6-hydroxylase activity; type: ADME, cell-based
T2 sequence (P08684 whole entry): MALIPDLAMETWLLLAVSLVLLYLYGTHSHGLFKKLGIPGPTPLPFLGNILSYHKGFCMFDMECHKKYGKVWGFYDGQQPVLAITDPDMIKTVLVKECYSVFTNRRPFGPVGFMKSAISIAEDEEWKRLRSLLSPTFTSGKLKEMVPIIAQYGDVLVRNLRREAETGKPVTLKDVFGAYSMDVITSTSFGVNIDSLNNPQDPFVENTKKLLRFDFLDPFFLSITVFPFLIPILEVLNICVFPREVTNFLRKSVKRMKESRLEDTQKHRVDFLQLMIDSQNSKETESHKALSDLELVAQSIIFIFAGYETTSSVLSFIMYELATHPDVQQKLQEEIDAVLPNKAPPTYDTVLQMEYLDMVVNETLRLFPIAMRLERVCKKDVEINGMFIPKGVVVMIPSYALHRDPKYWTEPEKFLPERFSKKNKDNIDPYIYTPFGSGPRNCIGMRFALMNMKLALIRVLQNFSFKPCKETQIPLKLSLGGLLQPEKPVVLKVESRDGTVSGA
In short: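 Confluent HepG2/C3A cultures pre-incubated 4 hr with inhibitor or ethanol control, then given 50 µM testosterone. After 48 hr, medium extracted with ethyl acetate and 6-hydroxytestosterone measured as its trimethylsilyl ether by GC-MS. Percent inhibition reported as means and standard deviation.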

Cytochrome P450 3A4 [5] = molecular target: T2, Cytochrome P450 3A4; test: Inhibition of human recombinant CYP3A4 expressed in insect cell microsome assessed as testosterone-6-hydroxylase activity at 4 uM after 60 mins; type: ADME, microsomes; details: recombinant enzyme, 1 h
In short: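 Insect-cell microsomes expressing only recombinant human CYP3A4 (20 pmol P450) incubated 60 min with 200 µM testosterone, 1 mM NADPH and 0.25% BSA in […], pH 7.4, with or without inhibitor. Reaction stopped with cold ethanol and extracted with hexane/MTBE (7:1). 6-OH-testosterone expressed as nmol per nmol membrane cholesterol.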

Cytochrome P450 4F2 [6] = molecular target: T1, Cytochrome P450 4F2; test: Inhibition of CYP4F2-mediated gamma-tocopherol metabolism in human HepG2/C3A cells preincubated for 4 hrs and continued for 48 hrs; type: cell-based; details: for Activity: human, hepg2/c3a, 48 h
In short: (§1)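 Confluent HepG2/C3A monolayers pre-incubated 4 hr with inhibitor (ethanol stock) or ethanol vehicle. Medium then replaced with fresh medium containing γ-tocopherol, 25 µM final, plus inhibitor again. After 48 hr, medium analysed by GC-MS for 3'- and 5'-carboxychromanols, with d9-α-CEHC internal standard. Results given as percent inhibition, means and standard deviation.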

CYP4F2 [7] = molecular target: T3, CYP4F2 (Homo sapiens, UniProt P78329); test: Inhibition of CYP4F2-mediated gamma-tocopherol metabolism in human HepG2/C3A cells at 1.0 uM preincubated for 4 hrs and continued for 48 hrs; type: cell-based; details: probe gamma-tocopherol; in short: as §1
T3 sequence (P78329 whole entry): T1 sequence (P78329 whole entry)

CYP4F2 [8] = molecular target: T3, CYP4F2; test: Inhibition of CYP4F2-mediated gamma-tocopherol metabolism in human HepG2/C3A cells at 20 nM preincubated for 4 hrs and continued for 48 hrs; type: cell-based; details: probe gamma-tocopherol; in short: as §1

SMILES: Cc1c(C)c2c(c(C)c1O)CC[C@@](C)(CCCCCCCCCn1ccnc1)O2
- Activity (Mus musculus [1]): Active
- Activity (Mus musculus [2]): Active
- Activity (Cytochrome P450 4F2 [3]): Active
- Activity (Cytochrome P450 3A4 [4]): Active
- inhibition (INH) (Cytochrome P450 3A4 [5]): 90%
- IC50 (Cytochrome P450 4F2 [6]; read-out: ED50 (the source's name)): 1 nM

SMILES: Cc1c(C)c2c(c(C)c1O)CC[C@@](C)(CCCCCCCCCn1nc3ccccc3n1)O2
- Activity (Cytochrome P450 4F2 [6]): Not Active

SMILES: Cc1c(C)c2c(c(C)c1O)CC[C@@](C)(CCCCCCCCCn1cnc3ccccc31)O2
- Activity (Cytochrome P450 4F2 [6]): Not Active

SMILES: Cc1c(C)c2c(c(C)c1O)CC[C@@](C)(CCCCCCCCCn1ccnn1)O2
- Activity (Cytochrome P450 3A4 [4]): Active
- inhibition at 48 h, 1 µM (CYP4F2 [7]): 36%

SMILES: Cc1c(C)c2c(c(C)c1O)CC[C@@](C)(CCCCCCCCCn1cncn1)O2
- Activity (Cytochrome P450 3A4 [4]): Active
- inhibition at 48 h, 0.02 µM (CYP4F2 [8]): 42%

SMILES: Cc1c(C)c2c(c(C)c1O)CC[C@@](C)(CCCCCCCCCn1nnc3ccccc31)O2
- Activity (Cytochrome P450 4F2 [6]): Not Active
